Data set [1] is described as follows: Antioxidant activity assessed as trolox equivalent of ABTS radical scavenging activity measured after 1 hr by UV-vis spectrophotometric method. The format is functional. The method in brief:
(§1)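 ABTS cation-radical decolorization was read spectrophotometrically as the fall in absorbance after 1 h. Trolox was the reference. TEAC was taken as the ratio of concentration-response slopes, test/Trolox, and IC50 was also derived. Data are mean ± SEM, n = 3.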

The nature of data set [2]: Antioxidant activity assessed as AAPH scavenging activity by measuring residual fluorescence at 10 uM measured at 1 min interval for 30 mins by ORAC fluorescein assay relative to control. The format is functional. The method in brief:
(§2)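 ORAC-FL assay with fluorescein as the probe and AAPH as the peroxyl radical generator. The loss of fluorescence over time was followed, and the result is given as % fluorescence restored at 10 and 50 µM. Each value is the mean of two independent experiments.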

A short description of data set [3]: Antioxidant activity assessed as AAPH scavenging activity by measuring residual fluorescence at 50 uM measured at 1 min interval for 30 mins by ORAC fluorescein assay relative to control. The format is functional. The essentials:
as §2

Data set [4] has as its system HeLa. In words: Cytotoxicity against human HeLa cells. The format is functional, cell-based.
The subject of data set [5] is Rattus norvegicus. Description: Antiinflammatory activity in rat model of carrageenan-induced paw edema assessed as inhibition of hind paw swelling at 15 mg/kg, ip measured after 3 hrs relative to control. The format is functional. On the technique in general: The carrageenan paw model is a standard test of acute inflammation.
Data set [6] has as its system Rattus norvegicus. Description: Antiinflammatory activity in rat model of carrageenan-induced paw edema assessed as inhibition of hind paw swelling at 15 mg/kg, ip measured after 5 hrs. Format: functional, organism-based.
Data set [7] deals with Neisseria gonorrhoeae. In words: Antibacterial activity against Neisseria gonorrhoeae. The format is functional.
Data set [8] relates to Escherichia coli. In words: Antibacterial activity against Escherichia coli. The format is functional.
The test system of data set [9] is Klebsiella pneumoniae. Description: Antibacterial activity against Klebsiella pneumoniae. Format: functional.
In data set [10] the test system is Citrobacter braakii. In words: Antibacterial activity against Citrobacter braakii. Format: functional.
In data set [11] the test system is Proteus vulgaris. In words: Antibacterial activity against Proteus vulgaris. Format: functional.
Data set [12] has as its system Serratia marcescens. In words: Antibacterial activity against Serratia marcescens. Format: functional.
Data set [13] deals with Shigella flexneri. In words: Antibacterial activity against Shigella flexneri. The format is functional.
For data set [14], the system named is Pseudomonas aeruginosa. In words: Antibacterial activity against Pseudomonas aeruginosa. The format is functional.
The test system of data set [15] is Streptococcus pyogenes. In words: Antibacterial activity against Streptococcus pyogenes. Format: functional.
The subject of data set [16] is Staphylococcus aureus. Description: Antibacterial activity against Staphylococcus aureus. Format: functional.
Data set [17] has as its system NHDF. Description: Cytotoxicity against HDF cells. The format is cell-based, Homo sapiens.
Data set [18] has as its system Mycobacterium tuberculosis. Description: Antitubercular activity against Mycobacterium tuberculosis H37Rv. Format: functional. The essentials:
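Mycobacterium tuberculosis strain H37Rv; minimum inhibitory concentration (MIC) taken as the lowest level needed to inhibit bacterial growth; isoniazid and pyrazinamide served as reference drugs.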

Data set [19] has as its system Trichophyton rubrum. Description: Antifungal activity against Trichophyton rubrum. The format is functional.
The test system of data set [20] is Nannizzia gypsea. In words: Antifungal activity against Trichophyton gypseum. The format is functional.
Data set [21] concerns Trichophyton tonsurans. Description: Antifungal activity against Trichophyton tonsurans. Format: functional.
Data set [22] deals with Trichophyton violaceum. Description: Antifungal activity against Trichophyton violaceum. Format: functional.
Data set [23] concerns Trichophyton interdigitale. In words: Antifungal activity against Trichophyton mentagrophytes var. interdigitale. The format is functional.
For data set [24], the system named is Epidermophyton floccosum. Description: Antifungal activity against Epidermophyton floccosum. Format: functional.
For data set [25], the system named is Microsporum canis. In words: Antifungal activity against Microsporum canis. The format is functional.
The subject of data set [26] is Candida albicans. Description: Antifungal activity against Candida albicans. Format: functional.
A short description of data set [27]: Antioxidant activity assessed as ABTS radical scavenging activity measured after 1 hr by UV-vis spectrophotometric method. Format: functional. The essentials:
as §1

Data set [28] concerns Erythrocyte. Description: Antioxidant activity in human erythrocytes assessed as protection against AAPH-induced hemolysis at 50 uM preincubated for 20 mins followed by AAPH addition and measured after 2 hrs by spectrophotometric method relative to control. The format is functional. The conditions noted are these: time 140 min, 2.333 h. The method in brief:
(§3)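 Erythrocyte hemolysis assay with AAPH as the free-radical initiator, testing 50 and 400 µM. Results are expressed as relative protection of membranes against oxidative damage, each the mean of two independent experiments.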

Data set [29] has as its system Erythrocyte. In words: Antioxidant activity in human erythrocytes assessed as protection against AAPH-induced hemolysis at 400 uM preincubated for 20 mins followed by AAPH addition and measured after 2 hrs by spectrophotometric method relative to control. The format is functional. The conditions noted are these: time 140 min, 2.333 h. The essentials: as §3
The nature of data set [30]: Selectivity index, ratio of IC50 for HDF cells to IC50 for human HeLa cells. The format is toxicity. The conditions noted are these: HDF cells versus HeLa cells, read-out: Ratio IC50.
The subject of data set [31] is Rattus norvegicus. Description: Antiinflammatory activity in rat model of carrageenan-induced paw edema assessed as inhibition of hind paw swelling at 15 mg/kg, ip measured after 1 hr relative to control. Format: functional.
Data set [32] has as its system Rattus norvegicus. In words: Analgesic activity in rat assessed as prolongation of latency period at 15 mg/kg, ip measured after 1 hr by hot-plate test relative to control. Format: functional. The essentials:
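Hot-plate test in rats. Compounds were given by intraperitoneal injection. Latency was read at 1 h and, for some compounds, also at 2 h after dosing. Results are expressed as % prolongation of the latent period versus vehicle-treated control. Significance was given as p-values.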
Background: Hot-plate and tail-flick tests time the reaction to a heat stimulus.

[33] abbreviates: Homo sapiens, HeLa, read-out: IC50.

Converted amounts (≈) assume the structure as drawn. “And” between values parts separate entries of the source, which are not always exact repeats. Equal entries are not always repeated. The source made the active and inactive calls. The calls are words filed in the database; no cut-off is given here. Where only a bound is given, the exact number is not on record here.

Consider `Nc1c(C(F)(F)F)n[nH]c1-c1ccccc1`, for which the Activity in data set [1] was 0.58 equiv and 1.35 equiv; in data set [2], 63.1% and 59.7%; in data set [3], 60.2% and 62.8%; in [4], “Dose-dependent effect”. Moreover, the inhibition result in [5] was “inactive”. The result in data set [6] was Active.

As to `Nc1c(C(F)(F)F)n[nH]c1-c1cccs1`, the Activity in [1] was 1.22 equiv and 1.1 equiv; in data set [2] it was 52.5% and 52.6%; in data set [3], 14% and 21.8%. Also, the outcome in data set [6] was Active.

By MIC is commonly meant the lowest concentration found to suppress growth. Low readings indicate inhibition by little substance, high ones a need for much substance. The IC50 is the concentration at which inhibition is half-maximal. In the case of `CS(=O)(=O)c1ccc(-n2nc(C(F)(F)F)c(N)c2-c2ccccc2)cc1.Cl`, the MIC is 250 µg/mL in data set [7]; greater than 250 µg/mL in data set [8]; greater than 250 µg/mL in [9]; greater than 250 µg/mL in [10]; greater than 250 µg/mL in data set [11]; greater than 250 µg/mL in data set [12]. Moreover, the MIC in [13], in data set [14], in data set [15] and in [16] was greater than 250 µg/mL throughout. Moreover, in data set [1], the outcome was inactive. In addition, the IC50 result in data set [4] (hela) and in data set [17] (nhdf) was “Not Active” each time. Besides, the result in data set [6] was Active.

In general, inhibition in vivo refers to the drop in the measured response relative to a control, in per cent. Regarding `Cl.Nc1c(C(F)(F)F)n[nH]c1-c1ccccc1`, the MIC in data set [18] is 6.2 µg/mL; in data set [7], 62.5 µg/mL; in [8], greater than 250 µg/mL; in data set [9], greater than 250 µg/mL; in [10] it was greater than 250 µg/mL; in [11] it was greater than 250 µg/mL. Further, the MIC in data set [12] is greater than 250 µg/mL; in [13] it was greater than 250 µg/mL; in data set [14], greater than 250 µg/mL; in data set [15], greater than 250 µg/mL; in data set [16], greater than 250 µg/mL; in [19], greater than 200 µg/mL. Also, the MIC in data set [20], in data set [21], in data set [22], in data set [23], in data set [24] and in data set [25] was greater than 200 µg/mL in each case. For the same molecule, the minimal inhibitory concentration (MIC) in data set [26] is greater than 200 µg/mL. Further, the results for the 50% inhibitory concentration (IC50) in [27], in [4] (setting [33]) and in data set [17] (nhdf) were 41.8 µM, 1.86 µM and “Not Active”, respectively. The results for the “fold change (FC)” value in data set [28] and in [29] were 1.03 and 0.01, respectively. Besides, in [30], the selectivity ratio was greater than 53.8. In addition, the inhibition in vivo at 15 mg/kg in [31] worked out at 44.8%. In addition, in [32], the Activity was determined as 91.8%.

Take `OC(Cn1cncn1)(Cn1cncn1)c1ccc(F)cc1F` [FLUCONAZOLE]: the minimum inhibitory concentration (MIC) in data set [19] was 6.25 µg/mL (≈ 20.4 µM); in [20] it was 12.5 µg/mL (≈ 40.8 µM); in data set [21], greater than 100 µg/mL; in data set [22], 100 µg/mL (≈ 327 µM); in data set [23], greater than 100 µg/mL; in data set [25], 100 µg/mL (≈ 327 µM). The molecule further had a minimal inhibitory concentration (MIC) in data set [26] greater than 100 µg/mL.

`Cl.Cn1nc(C(F)(F)F)c(N)c1-c1cccs1`: the MIC in data set [18] is 12.5 µg/mL; in data set [7], greater than 250 µg/mL; in data set [8] it was greater than 250 µg/mL; in [9], greater than 250 µg/mL; in data set [10], greater than 250 µg/mL; in [11], greater than 250 µg/mL. Moreover, the minimal inhibitory concentration (MIC) in [12] was greater than 250 µg/mL; in data set [13] it was greater than 250 µg/mL; in data set [14], greater than 250 µg/mL; in [15], greater than 250 µg/mL; in data set [16], greater than 250 µg/mL; in data set [19], greater than 200 µg/mL. The MIC in data set [20] is greater than 200 µg/mL; in [21], greater than 200 µg/mL; in data set [22], greater than 200 µg/mL; in data set [23], 200 µg/mL; in [24] it was greater than 200 µg/mL; in data set [25], greater than 200 µg/mL. Besides, the minimum inhibitory concentration (MIC) in data set [26] was greater than 200 µg/mL. Also, the Activity in [1] is 0.1 equiv; in data set [4] it was “Dose-dependent effect”. For the same molecule, the half-inhibitory concentration (IC50) was 48.7 µM in [4] (setting [33]) and “Not Active” in [17] (nhdf). For the same molecule, the selectivity ratio in data set [30] was greater than 2.05. Besides, in [6], the result was Active.

As to `Cc1ccc(-c2[nH]nc(C(F)(F)F)c2N)cc1`, the Activity in data set [1] stood at 1.43 equiv. Also, the concentration for half-maximal inhibition (IC50) in data set [27] was found to be 13.4 µM. Moreover, the outcome in data set [6] was Active.

With `O=C1O[C@H]([C@@H](O)CO)C(O)=C1O` [ASCORBIC ACID], the half-maximal inhibitory concentration (IC50) in data set [27] came to 21.6 µM.

As for `COc1cccc2c1C(=O)c1c(O)c3c(c(O)c1C2=O)C[C@@](O)(C(=O)CO)C[C@@H]3O[C@H]1C[C@H](N)[C@H](O)[C@H](C)O1` [DOXORUBICIN], the half-maximal inhibitory concentration (IC50) is 4.25 µM in data set [4] (setting [33]) and 2.72 µM in data set [17] (Homo sapiens, NHDF, read-out: IC50).

Source of the values: ChEMBL document CHEMBL4765448, “Multiple biological active 4-aminopyrazoles containing trifluoromethyl and their 4-nitroso-precursors: Synthesis and evaluation” (Eur J Med Chem, 2020).
